Results published in ChEMBL document CHEMBL5724801, “EUbOPEN Chemogenomics Library - Multiplex” (2024).
Several values for one entry are separate records, joined by “and”; a condition that tells them apart may be missing. Identical values can stand only once.

Assays:
[1] = tested on: Fibroblast; experiment: Multiplex assay against human fibroblast; format: toxicity, cell-based
In short: (§1)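 Cells stained live at seeding with Hoechst33342, BioTracker Green Microtubule Cytoskeleton Dye, MitoTracker Red and Annexin V Alexa Fluor 680 were imaged on a CQ1 microscope at 37°C and 5% CO2 after compound addition. Their classification by CellPathfinder machine-learning gating ran from Hoechst high-intensity objects versus normal cells, to healthy, pyknosed or fragmented nuclei among normal cells, to mitotic or apoptotic among pyknosed cells. Tubulin, mitochondrial-mass and membrane-permeability phenotypes are per cents of healthy-nucleus cells.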

[2] = tested on: HEK-293T; experiment: Multiplex assay against HEK293T; format: toxicity, cell-based; conditions: human; in short: as §1
[3] = 12 h, 1 µM, compound concentration 1 uM
[4] = 12 h, 10 µM, compound concentration 10 uM
[5] = 24 h, 1 µM, compound concentration 1 uM
[6] = 24 h, 10 µM, compound concentration 10 uM
[7] = 48 h, 1 µM, compound concentration 1 uM
[8] = 48 h, 10 µM, compound concentration 10 uM

O=C1[C@H](Cc2ccc(O)cc2)N2C(=O)CCN(C(=O)NCc3ccccc3)[C@H]2CN1Cc1cccc2ccccc12
Population Apoptotic (%) [1, 3]: 32% and 30% | Population Fragmented Nuclei (%) [1, 3]: 18% and 27% | Population Healthy Nuclei (%) [1, 3]: 57% and 45% | Population Hoechst High Intensity Objects (%) [1, 3]: 3% and 2% | Population Membrane Permeable-Phenotype (%) [1, 3]: 0% and 5% | Population Mitochondria Different-Phenotype (%) [1, 3]: 11% and 13% | Population Mitotic Cells (%) [1, 3]: 67% and 69% | Population Normal (%) [1, 3]: 96% and 97% | Population Pyknosed Nuclei (%) [1, 3]: 24% and 26% | Population Tubulin-Different-Phenotype (%) [1, 3]: 47% and 58% | Total Cell Count [1, 3]: 160 and 152 | Population Apoptotic (%) [1, 4]: 35% and 45% | Population Fragmented Nuclei (%) [1, 4]: 18% and 23% | Population Healthy Nuclei (%) [1, 4]: 58% and 45% | Population Hoechst High Intensity Objects (%) [1, 4]: 8% and 9% | Population Membrane Permeable-Phenotype (%) [1, 4]: 0% and 8% | Population Mitochondria Different-Phenotype (%) [1, 4]: 24% and 15% | Population Mitotic Cells (%) [1, 4]: 64% and 55% | Population Normal (%) [1, 4]: 91% and 90% | Population Pyknosed Nuclei (%) [1, 4]: 23% and 30% | Population Tubulin-Different-Phenotype (%) [1, 4]: 84% and 83% | Total Cell Count [1, 4]: 146 and 144 | Population Apoptotic (%) [1, 5]: 42% and 28% | Population Fragmented Nuclei (%) [1, 5]: 16% and 30% | Population Healthy Nuclei (%) [1, 5]: 62% and 47% | Population Hoechst High Intensity Objects (%) [1, 5]: 3% and 2% | Population Membrane Permeable-Phenotype (%) [1, 5]: 3% and 7% | Population Mitochondria Different-Phenotype (%) [1, 5]: 7% and 8% | Population Mitotic Cells (%) [1, 5]: 57% and 71% | Population Normal (%) [1, 5]: 96% and 97% | Population Pyknosed Nuclei (%) [1, 5]: 21% and 22% | Population Tubulin-Different-Phenotype (%) [1, 5]: 49% and 58% | Total Cell Count [1, 5]: 158 and 147 | Population Apoptotic (%) [1, 6]: 44% and 64% | Population Fragmented Nuclei (%) [1, 6]: 15% and 25% | Population Healthy Nuclei (%) [1, 6]: 62% and 47% | Population Hoechst High Intensity Objects (%) [1, 6]: 10% and 7% | Population Mitochondria Different-Phenotype (%) [1, 6]: 44% and 21% | Population Mitotic Cells (%) [1, 6]: 55% and 35% | Population Normal (%) [1, 6]: 89% and 92% | Population Pyknosed Nuclei (%) [1, 6]: 21% and 26% | Population Tubulin-Different-Phenotype (%) [1, 6]: 83% | Total Cell Count [1, 6]: 141 and 137 | Population Apoptotic (%) [1, 7]: 62% and 54% | Population Fragmented Nuclei (%) [1, 7]: 22% and 37% | Population Healthy Nuclei (%) [1, 7]: 59% and 45% | Population Hoechst High Intensity Objects (%) [1, 7]: 7% and 5% | Population Membrane Permeable-Phenotype (%) [1, 7]: 2% and 5% | Population Mitochondria Different-Phenotype (%) [1, 7]: 7% and 6% | Population Mitotic Cells (%) [1, 7]: 37% and 45% | Population Normal (%) [1, 7]: 92% and 94% | Population Pyknosed Nuclei (%) [1, 7]: 17% | Population Tubulin-Different-Phenotype (%) [1, 7]: 54% and 48% | Total Cell Count [1, 7]: 164 and 135 | Population Apoptotic (%) [1, 8]: 85% and 66% | Population Fragmented Nuclei (%) [1, 8]: 21% and 32% | Population Healthy Nuclei (%) [1, 8]: 58% and 53% | Population Hoechst High Intensity Objects (%) [1, 8]: 15% and 10% | Population Membrane Permeable-Phenotype (%) [1, 8]: 0% and 5% | Population Mitochondria Different-Phenotype (%) [1, 8]: 50% and 38% | Population Mitotic Cells (%) [1, 8]: 14% and 33% | Population Normal (%) [1, 8]: 84% and 89% | Population Pyknosed Nuclei (%) [1, 8]: 20% and 14% | Population Tubulin-Different-Phenotype (%) [1, 8]: 85% and 94% | Total Cell Count [1, 8]: 124 and 119 | Population Apoptotic (%) [2, 3]: 44% and 46% | Population Fragmented Nuclei (%) [2, 3]: 6% and 7% | Population Healthy Nuclei (%) [2, 3]: 80% and 78% | Population Hoechst High Intensity Objects (%) [2, 3]: 6% and 8% | Population Membrane Permeable-Phenotype (%) [2, 3]: 0% | Population Mitochondria Different-Phenotype (%) [2, 3]: 54% and 68% | Population Mitotic Cells (%) [2, 3]: 55% and 53% | Population Normal (%) [2, 3]: 93% and 91% | Population Pyknosed Nuclei (%) [2, 3]: 12% and 13% | Population Tubulin-Different-Phenotype (%) [2, 3]: 46% and 33% | Total Cell Count [2, 3]: 374 and 259 | Population Apoptotic (%) [2, 4]: 68% and 60% | Population Fragmented Nuclei (%) [2, 4]: 5% | Population Healthy Nuclei (%) [2, 4]: 74% and 82% | Population Hoechst High Intensity Objects (%) [2, 4]: 11% and 14% | Population Membrane Permeable-Phenotype (%) [2, 4]: 0% | Population Mitochondria Different-Phenotype (%) [2, 4]: 90% and 93% | Population Mitotic Cells (%) [2, 4]: 31% and 40% | Population Normal (%) [2, 4]: 88% and 85% | Population Pyknosed Nuclei (%) [2, 4]: 20% and 11% | Population Tubulin-Different-Phenotype (%) [2, 4]: 76% and 67% | Total Cell Count [2, 4]: 340 and 257 | Population Apoptotic (%) [2, 5]: 23% and 55% | Population Fragmented Nuclei (%) [2, 5]: 7% and 8% | Population Healthy Nuclei (%) [2, 5]: 80% and 77% | Population Hoechst High Intensity Objects (%) [2, 5]: 7% and 8% | Population Membrane Permeable-Phenotype (%) [2, 5]: 0% | Population Mitochondria Different-Phenotype (%) [2, 5]: 49% and 47% | Population Mitotic Cells (%) [2, 5]: 76% and 45% | Population Normal (%) [2, 5]: 92% and 91% | Population Pyknosed Nuclei (%) [2, 5]: 11% and 14% | Population Tubulin-Different-Phenotype (%) [2, 5]: 38% and 24% | Total Cell Count [2, 5]: 470 and 305
